CHO parental Ca: signal in parental CHO cells, OX1R antagonist counter-screen; parental CHO-K1, ATP-induced calcium, Fluo-8 fluorescence; inhibition, % at 5.6 µM; 0.63% of 330,000 active; AID 463079;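 active means inhibition above that plate's mean sample inhibition plus 3 SD, cut at about 26% in these data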;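 further: 0% = ATP-challenged DMSO wells and 100% = DMSO wells without ATP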
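Material – parental CHO cells · Reagent – ATP stimulus · Compound – single nominal dose of 5.6 µM per compound · Detection – Fluo-8 fluorescence · Read-out basis – percent inhibition of calcium signal · Controls – ATP-challenged DMSO wells low, unchallenged DMSO wells high · Repeats – no replicates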
TAAR1 antagonist: antagonists of human TAAR1; AID 624466; 1.5% of 360,000 active; Q96RJ0; inhibition, % at 3 µM; CHO RD-HGA16 TAAR1, Fluo-8 calcium fluorescence, antagonist;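 active means inhibition above a per-plate cutoff, the mean inhibition of test compounds on that plate plus 3 SD, cut at about 49% in these data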;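 further: 0% = DMSO plus EC80 beta-PEA response and 100% = DMSO alone without agonist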
Target sequence (Q96RJ0 whole entry, looked up): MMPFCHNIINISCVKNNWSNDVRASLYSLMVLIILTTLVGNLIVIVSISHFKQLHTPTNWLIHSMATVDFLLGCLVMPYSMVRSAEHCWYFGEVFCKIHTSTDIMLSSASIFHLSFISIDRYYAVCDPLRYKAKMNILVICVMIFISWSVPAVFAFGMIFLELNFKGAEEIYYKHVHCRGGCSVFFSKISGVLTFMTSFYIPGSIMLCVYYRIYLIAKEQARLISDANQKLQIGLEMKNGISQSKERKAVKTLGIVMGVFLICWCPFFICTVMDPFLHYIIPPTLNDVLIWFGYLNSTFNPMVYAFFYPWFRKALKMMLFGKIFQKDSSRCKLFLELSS
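Test system – hTAAR1-expressing CHO RD-HGA16 cells, Gα16-coupled · Also added – β-PEA at EC80 concentration, post-compound challenge · Compound – 3 µM, single point · Incubation – dye loading 75 min at 37 °C, then 30 min room temperature · Measured by – Fluo-8 intracellular calcium dye fluorescence, real-time kinetic reads · Benchmarks – vehicle and agonist controls · Replicates – singlicate, one well per test compound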
OX1R antag-1: human HCRTR1 antagonism; O43613; CHO/OX1R cells, Fluo-8 calcium fluorescence, orexin A; inhibition, % at 5 µM; 0.43% of 330,000 active; AID 434989;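 active means inhibition above its plate's threshold, mean inhibition of all tested compounds on the plate plus 3 SD, cut at about 37% in these data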;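 further: 0% = orexin A challenge wells and 100% = SB-334867-A antagonist wells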
OX1R antag-2: OX1R (human) antagonism; 1.8% of 330,000 active; AID 485270; OX1R-expressing cells, FRET antagonist read-out; inhibition, % at 6.6 µM; in the data active means inhibition mostly above about 38%, no sharp cut-off; inactive means mostly below about 40%;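 further: 0% = agonist challenge alone and 100% = reference antagonist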
TAAR1 agonist: human TAAR1 agonism; activation, % at 3 µM; 0.99% of 360,000 active; CHO RD-HGA16 TAAR1, Fluo-8 calcium fluorescence; vehicle wells 0%, saturating PEA agonist 100%; Q96RJ0;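 active means activation above the mean activation of all test compounds in the run plus 3 SD, cut at about 38% in these data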
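Signal – calcium-sensitive Fluo-8 signal, excitation 470-495, emission 515-575 nm · System – RD-HGA16 (CHO) cells co-expressing Gα16 and hTAAR1 · Incubation – 17-24 h seeding, 75 min 37 °C dye, 30 min RT · Compound dosing – 3 µM single concentration · Repeats – no replicates (n 1)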
GalR3 antagonist: blocks the human galanin receptor 3; O60755; HEK293 GalR3-CNG cAMP membrane potential fluorescence; galR3 body fused to GalR1 C-terminus; inhibition, % at 3 µM; 0.44% of 360,000 active; AID 651719;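 active means inhibition above the screen-wide average plus 3 SD, cut at about 13% in these data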;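 further: forskolin and galanin both at EC90 stimulate the cells; cAMP rise reported by CNG channel membrane potential dye signal; 0% = forskolin plus galanin with DMSO and 100% = forskolin alone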
Target sequence (O60755 1-299 limits assumed): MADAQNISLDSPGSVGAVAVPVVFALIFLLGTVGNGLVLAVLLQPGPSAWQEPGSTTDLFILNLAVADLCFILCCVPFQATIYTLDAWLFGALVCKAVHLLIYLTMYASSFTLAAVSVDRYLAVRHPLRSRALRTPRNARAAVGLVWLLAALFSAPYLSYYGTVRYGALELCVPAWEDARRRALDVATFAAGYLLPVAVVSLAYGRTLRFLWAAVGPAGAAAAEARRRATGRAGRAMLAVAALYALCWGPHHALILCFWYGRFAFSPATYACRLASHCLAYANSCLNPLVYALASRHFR
An asterisk follows results filed as active; . = no result given. The list is not random: actives were taken first. Their share in the collection is about 4.3%.

SMILES	CHO parental Ca	TAAR1 antagonist	OX1R antag-1	OX1R antag-2	TAAR1 agonist	GalR3 antagonist
Nc1nc(SCC(=O)Nc2ccccc2)[nH]c(=O)c1-c1ccccc1	-12	-2	-7	4	6	-8
Nc1ccc2nc3c(=O)n(CCc4ccccc4)c(=O)[nH]c3nc2c1	36*	24	42*	19	56*	-6
COc1ccc(/C=N/Nc2nncn2N)cc1Br	-9	2	3	65*	15	-10
C=C1C(=O)C=C2CN(C(=O)c3ccccc3)[C@@](Cc3ccc(F)cc3)(C(=O)OC)[C@@H]12	32	.	75*	14	.	.
CC(=O)N1CCN(c2ccc([N+](=O)[O-])c(NCc3cccnc3)c2)CC1	-12	-23	-12	42*	2	5
COc1cccc(CN(C)Cc2nc(Cc3ccccc3Cl)no2)c1	-7	-5	-26	7	-3	1
COc1ncnc(-c2ccccc2)c1-c1ccccc1	-12	-22	-6	17	4	-2
O=C(c1nc2ccc(Cl)cn2c1CN1CCC[C@H]1CO)N1CCc2ccccc2C1	.	-22	.	.	31	-1
Cc1cc(C)nc(Nc2nc(C(N)Cc3ccc(C(F)(F)F)cc3)cs2)n1 (stereo not drawn)	.	35	.	.	47*	2
O=C1COc2ccc(C(=O)COC(=O)CCc3ccc(S(=O)(=O)N4CCOCC4)cc3)cc2N1	-12	17	-14	-1	19	2
O=C(c1cnccn1)N1CCc2ccccc21	-3	9	-2	14	8	-4
O=C(Nc1ncc([N+](=O)[O-])s1)c1cccs1	2	-9	7	75*	7	-4
CCCNS(=O)(=O)c1ccc(CCC(=O)Nc2cc(Cl)ccc2Oc2ccccc2)cc1	.	69*	.	.	9	0
CN1C(=O)[C@@]2(O[C@H]3C=CC=CN3C3=C2C(=O)CCC3)c2cccc(Br)c21	.	-19	.	.	5	-2
O=C1N=c2ccc(Br)cc2=C1c1sc(=S)n(NS(=O)(=O)c2ccccc2)c1O	-10	4	-14	12	-1	-6
O=C(Nc1ccc(N2CCOCC2)cc1)c1cc(-c2ccncc2)nc2ccccc12	-20	22	-23	18	11	7
COc1ccccc1NC(=O)Nc1nc(CC(=O)Nc2ccc(OC)c(OC)c2)cs1	-29	49*	-27	20	13	-5
Nc1nonc1-n1nnc(C(=O)N/N=C/c2ccco2)c1CSc1ccc(Cl)cc1	.	-8	.	.	1	-8
C/C(=N\NC(=O)c1nnn(-c2nonc2N)c1CN(C)c1ccccc1)c1cccc(O)c1	-10	-38	9	49*	7	2
Cc1ccc(-c2cn3cccnc3n2)cc1NC(=O)c1c(-c2ccccc2Cl)noc1C	-3	15	-31	26	1	-5
CN(Cc1ccccc1)C(=O)c1ccccc1C(=O)OCC(=O)N(Cc1ccccc1)C(C)(C)C	-20	40	31	31*	17	-1
O=C(NCc1ccc(F)cc1)C(c1ccco1)N(C(=O)c1csnn1)c1ccccc1 (stereo not drawn)	-8	13	-19	17	4	-9
CCN(CC)c1ccc(/C=N/NC(=O)c2ccco2)cc1	-8	13	4	40	4	2
COC(=O)CCN(C(=O)c1cc([N+](=O)[O-])cc([N+](=O)[O-])c1)c1ccccn1	1	13	-17	66*	14	-5
O=C(NNC(=O)c1ccc(F)cc1F)c1ccc2c(c1)OCO2	-4	-5	-13	16	-1	-5
SMILES	CHO parental Ca	TAAR1 antagonist	OX1R antag-1	OX1R antag-2	TAAR1 agonist	GalR3 antagonist
Cn1c(N)c(N=Nc2ccc(S(N)(=O)=O)cc2)c(=O)n(C)c1=O	14	8	-4	60*	1	-8
O=C(O)c1cccc(Nc2ccncc2[N+](=O)[O-])c1	3	-18	-18	38*	6	-8
COCCNC(=O)CSc1nc2ccccc2c2nc(C)nn12	-17	-5	0	5	6	5
CC(C)c1ccc(-n2c(-c3ccccc3)c[n+]3c2CCc2ccccc2-3)cc1	.	15	.	.	4	-2
Fc1cccc(Cc2c(-c3ccc(Cl)cc3)nc3c(Cl)cc(C(F)(F)F)cn23)c1	.	3	.	.	-2	-5
O=S(=O)(c1ccc(NCCOc2ccccc2)nc1)N1CCCC1	2	-10	-7	9	2	-9
COc1cc(C2NC(=S)NC(O)(C(F)(F)F)C2C(=O)c2cccs2)cc(OC)c1O (stereo not drawn)	-8	1	-8	-1	8	1
O=C(Nc1ccncc1)C1CCN(S(=O)(=O)c2ccc(Cl)c(C(F)(F)F)c2)CC1	-15	3	-17	3	48*	-7
CCNc1nc2nc3ccc(C)cn3c(=O)c2cc1C(=O)NCC1CCCO1 (stereo not drawn)	-17	-1	-23	64*	1	-4
C/C(=N\NC(=O)CCc1c[nH]c2ccccc12)c1ccc([N+](=O)[O-])cc1	0	-2	-9	59*	6	-3
C=CCC[C@H](Cc1ccc(F)cc1)C(=O)OC[C@@H](C)NC(=O)[C@@H](CC=C)CC(=O)N[C@H](CO)Cc1ccccc1	-1	51*	21	13	17	-6
COc1cc(CCN(C(=O)c2cc3ccccc3[nH]2)C(C)c2nc3ccccc3[nH]2)cc(OC)c1 (stereo not drawn)	.	65*	.	.	2	-7
CCOC(=O)N1CCN(C(=O)C2CCN(C(=O)c3ccccc3C)CC2)CC1	.	18	.	.	66*	4
CN1CCCCC(NC(=O)c2ccc3ccccc3c2)C1=O (stereo not drawn)	.	3	.	.	0	-7
O=C(C[C@@H]1C[C@@H]2c3cc(NC(=O)c4ccc5c(c4)OCO5)ccc3O[C@@H]2[C@@H](CO)O1)NCc1cccnc1	.	-10	.	.	0	-3
CCOC(=O)CNS(=O)(=O)c1cc(-c2nnc(Nc3ccc4c(c3)OCO4)c3ccccc23)ccc1C	57*	59*	71*	24	9	-5
Nc1c(C(=O)NCC2CCCO2)c2nc3ccccc3nc2n1-c1ccccc1 (stereo not drawn)	-8	50*	-17	51	27	1
COC(=O)c1sccc1NC(=O)Nc1ccc(Cl)c(Cl)c1	12	54*	-26	31	2	-5
Cc1cc(C)cc(Nc2ccc([N+](=O)[O-])nc2[N+](=O)[O-])c1	-11	-16	-18	61*	-1	-4
COc1ccc(CN(CCC(C)C)S(=O)(=O)c2ccccc2Br)c(OC)c1	-27	15	42	38*	5	-5
CCCC[C@@H]1CNCCN1CCc1cc(C(F)(F)F)cc(C(F)(F)F)c1	-12	-18	-28	27	24	0
